Experimental data from ChEMBL document CHEMBL3259614, “Design, synthesis, and structure-activity relationship studies of novel fused heterocycles-linked triazoles with good activity and water solubility” (J Med Chem, 2014).
Converted amounts (≈) assume the structure as drawn.

Legend:
Assay type in all cases: functional
Candida albicans [1] = assay: Antimicrobial activity against Candida albicans SC5314 after 24 hrs by serial dilution method; settings: SC5314, 24 h
Summary of the method: (§1)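 Broth serial dilution MIC in 96-well plates following NCCLS/CLSI methods. Compounds were dissolved in DMSO and serially diluted in growth medium, with incubation at 35 °C. […] C. parapsilosis 22019 served as the quality-control strain in each assay.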

Candida albicans [2] = assay: Antimicrobial activity against Candida albicans Y0109 after 24 hrs by serial dilution method; settings: Y0109, 24 h; summary of the method: as §1
Candida parapsilosis = assay: Antimicrobial activity against Candida parapsilosis 22019 after 24 hrs by serial dilution method; settings: Lodderomyces parapsilosis, 22019, 24 h; summary of the method: as §1
Cryptococcus neoformans = assay: Antimicrobial activity against Cryptococcus neoformans 32609 after 72 hrs by serial dilution method; settings: Cryptococcus neoformans, 32609, 72 h; summary of the method: as §1
Nakaseomyces glabratus = assay: Antimicrobial activity against Candida glabrata 537 after 24 hrs by serial dilution method; settings: Nakaseomyces glabratus, 537, 24 h; summary of the method: as §1
Aspergillus fumigatus = assay: Antimicrobial activity against Aspergillus fumigatus 7544 after 48 hrs by serial dilution method; settings: Aspergillus fumigatus, 7544, 48 h; summary of the method: as §1

SMILES | MIC (Candida albicans [1]) | MIC (Candida albicans [2]) | MIC (Candida parapsilosis) | MIC (Cryptococcus neoformans) | MIC (Nakaseomyces glabratus) | MIC (Aspergillus fumigatus)
C[C@@H](N1CCc2nc(-c3ccsc3)sc2C1)[C@](O)(Cn1cncn1)c1ccc(F)cc1F | 0.25 µg/mL (≈ 0.528 µM) | 0.25 µg/mL (≈ 0.528 µM) | 0.25 µg/mL (≈ 0.528 µM) | 0.25 µg/mL (≈ 0.528 µM) | 0.25 µg/mL (≈ 0.528 µM) | 8 µg/mL (≈ 16.9 µM)
C[C@@H](N1CCc2nc(-c3cccc(F)c3)sc2C1)[C@](O)(Cn1cncn1)c1ccc(F)cc1F | 2 µg/mL (≈ 4.12 µM) | 2 µg/mL (≈ 4.12 µM) | 2 µg/mL (≈ 4.12 µM) | 2 µg/mL (≈ 4.12 µM) | 8 µg/mL (≈ 16.5 µM) | 32 µg/mL (≈ 65.9 µM)
Cc1cccc(-c2nc3c(s2)CN([C@H](C)[C@](O)(Cn2cncn2)c2ccc(F)cc2F)CC3)c1 | 2 µg/mL (≈ 4.15 µM) | 2 µg/mL (≈ 4.15 µM) | 1 µg/mL (≈ 2.08 µM) | 4 µg/mL (≈ 8.31 µM) | 4 µg/mL (≈ 8.31 µM) | 32 µg/mL (≈ 66.4 µM)
C[C@@H](N1CCc2nc(-c3cccc(Br)c3)sc2C1)[C@](O)(Cn1cncn1)c1ccc(F)cc1F | 2 µg/mL (≈ 3.66 µM) | 2 µg/mL (≈ 3.66 µM) | 2 µg/mL (≈ 3.66 µM) | 4 µg/mL (≈ 7.32 µM) | 8 µg/mL (≈ 14.6 µM) | 32 µg/mL (≈ 58.6 µM)
COc1cccc(-c2nc3c(s2)CN([C@H](C)[C@](O)(Cn2cncn2)c2ccc(F)cc2F)CC3)c1 | 1 µg/mL (≈ 2.01 µM) | 1 µg/mL (≈ 2.01 µM) | 1 µg/mL (≈ 2.01 µM) | 2 µg/mL (≈ 4.02 µM) | 1 µg/mL (≈ 2.01 µM) | 16 µg/mL (≈ 32.2 µM)
C[C@@H](N1CCc2nc(-c3ccc(C#N)cc3)sc2C1)[C@](O)(Cn1cncn1)c1ccc(F)cc1F | 0.0625 µg/mL (≈ 0.127 µM) | 0.125 µg/mL (≈ 0.254 µM) | 0.125 µg/mL (≈ 0.254 µM) | 0.125 µg/mL (≈ 0.254 µM) | 0.5 µg/mL (≈ 1.02 µM) | 16 µg/mL (≈ 32.5 µM)
C[C@@H](N1CCc2nc(-c3cccc(C#N)c3)sc2C1)[C@](O)(Cn1cncn1)c1ccc(F)cc1F | 0.125 µg/mL (≈ 0.254 µM) | 0.125 µg/mL (≈ 0.254 µM) | 2 µg/mL (≈ 4.06 µM) | 1 µg/mL (≈ 2.03 µM) | 2 µg/mL (≈ 4.06 µM) | 16 µg/mL (≈ 32.5 µM)
C[C@@H](N1CCc2nc(-c3cccs3)sc2C1)[C@](O)(Cn1cncn1)c1ccc(F)cc1F | 0.25 µg/mL (≈ 0.528 µM) | 0.25 µg/mL (≈ 0.528 µM) | 1 µg/mL (≈ 2.11 µM) | 0.5 µg/mL (≈ 1.06 µM) | 0.5 µg/mL (≈ 1.06 µM) | 8 µg/mL (≈ 16.9 µM)
C[C@@H](N1CCc2nc(-c3ccco3)sc2C1)[C@](O)(Cn1cncn1)c1ccc(F)cc1F | 0.25 µg/mL (≈ 0.546 µM) | 1 µg/mL (≈ 2.19 µM) | 1 µg/mL (≈ 2.19 µM) | 0.5 µg/mL (≈ 1.09 µM) | 0.5 µg/mL (≈ 1.09 µM) | 8 µg/mL (≈ 17.5 µM)
C[C@@H](N1CCc2nc(-c3ccncc3)sc2C1)[C@](O)(Cn1cncn1)c1ccc(F)cc1F | 0.0312 µg/mL (≈ 0.0667 µM) | 0.0312 µg/mL (≈ 0.0667 µM) | 0.125 µg/mL (≈ 0.267 µM) | 0.125 µg/mL (≈ 0.267 µM) | 0.125 µg/mL (≈ 0.267 µM) | 4 µg/mL (≈ 8.54 µM)
C[C@@H](N1CCc2nc(-c3cncc(F)c3)sc2C1)[C@](O)(Cn1cncn1)c1ccc(F)cc1F | 0.125 µg/mL (≈ 0.257 µM) | 0.125 µg/mL (≈ 0.257 µM) | 0.25 µg/mL (≈ 0.514 µM) | 0.125 µg/mL (≈ 0.257 µM) | 0.125 µg/mL (≈ 0.257 µM) | 8 µg/mL (≈ 16.4 µM)
C[C@@H](N1CCc2nc(-c3cncc(C#N)c3)sc2C1)[C@](O)(Cn1cncn1)c1ccc(F)cc1F | 0.125 µg/mL (≈ 0.253 µM) | 0.25 µg/mL (≈ 0.507 µM) | 0.25 µg/mL (≈ 0.507 µM) | 0.25 µg/mL (≈ 0.507 µM) | 0.5 µg/mL (≈ 1.01 µM) | 8 µg/mL (≈ 16.2 µM)
C[C@@H](N1CCc2nc(-c3ccc(C#N)nc3)sc2C1)[C@](O)(Cn1cncn1)c1ccc(F)cc1F | 0.0625 µg/mL (≈ 0.127 µM) | 0.0625 µg/mL (≈ 0.127 µM) | 0.25 µg/mL (≈ 0.507 µM) | 0.25 µg/mL (≈ 0.507 µM) | 0.5 µg/mL (≈ 1.01 µM) | 8 µg/mL (≈ 16.2 µM)
C[C@@H](N1CCc2nc(-c3ccc(F)nc3)sc2C1)[C@](O)(Cn1cncn1)c1ccc(F)cc1F | 0.0625 µg/mL (≈ 0.128 µM) | 0.125 µg/mL (≈ 0.257 µM) | 0.25 µg/mL (≈ 0.514 µM) | 0.125 µg/mL (≈ 0.257 µM) | 0.125 µg/mL (≈ 0.257 µM) | 8 µg/mL (≈ 16.4 µM)
COc1ccc(-c2nc3c(s2)CN([C@H](C)[C@](O)(Cn2cncn2)c2ccc(F)cc2F)CC3)cn1 | 0.25 µg/mL (≈ 0.501 µM) | 0.25 µg/mL (≈ 0.501 µM) | 0.5 µg/mL (≈ 1 µM) | 0.25 µg/mL (≈ 0.501 µM) | 0.5 µg/mL (≈ 1 µM) | 16 µg/mL (≈ 32.1 µM)
Cc1ncc(-c2nc3c(s2)CN([C@H](C)[C@](O)(Cn2cncn2)c2ccc(F)cc2F)CC3)cn1 | 0.0625 µg/mL (≈ 0.129 µM) | 0.0625 µg/mL (≈ 0.129 µM) | 0.25 µg/mL (≈ 0.517 µM) | 0.25 µg/mL (≈ 0.517 µM) | 0.25 µg/mL (≈ 0.517 µM) | 16 µg/mL (≈ 33.1 µM)
COc1ncc(-c2nc3c(s2)CN([C@H](C)[C@](O)(Cn2cncn2)c2ccc(F)cc2F)CC3)cn1 | 0.0625 µg/mL (≈ 0.125 µM) | 0.125 µg/mL (≈ 0.25 µM) | 0.25 µg/mL (≈ 0.5 µM) | 0.5 µg/mL (≈ 1 µM) | 0.25 µg/mL (≈ 0.5 µM) | 8 µg/mL (≈ 16 µM)
C[C@@H](N1CCc2sc(Br)cc2C1)[C@](O)(Cn1cncn1)c1ccc(F)cc1F | 2 µg/mL (≈ 4.26 µM) | 4 µg/mL (≈ 8.52 µM) | 8 µg/mL (≈ 17 µM) | 2 µg/mL (≈ 4.26 µM) | 4 µg/mL (≈ 8.52 µM) | 64 µg/mL (≈ 136 µM)
C[C@@H](N1CCc2sc(-c3ccccc3)cc2C1)[C@](O)(Cn1cncn1)c1ccc(F)cc1F | 1 µg/mL (≈ 2.14 µM) | 8 µg/mL (≈ 17.1 µM) | 8 µg/mL (≈ 17.1 µM) | 2 µg/mL (≈ 4.29 µM) | 4 µg/mL (≈ 8.57 µM) | 32 µg/mL (≈ 68.6 µM)
C[C@@H](N1CCc2sc(-c3ccc(F)cc3)cc2C1)[C@](O)(Cn1cncn1)c1ccc(F)cc1F | 2 µg/mL (≈ 4.13 µM) | 2 µg/mL (≈ 4.13 µM) | 8 µg/mL (≈ 16.5 µM) | 2 µg/mL (≈ 4.13 µM) | 4 µg/mL (≈ 8.26 µM) | 64 µg/mL (≈ 132 µM)
C[C@@H](N1CCc2sc(-c3ccc(C(F)(F)F)cc3)cc2C1)[C@](O)(Cn1cncn1)c1ccc(F)cc1F | 4 µg/mL (≈ 7.48 µM) | 8 µg/mL (≈ 15 µM) | 16 µg/mL (≈ 29.9 µM) | 8 µg/mL (≈ 15 µM) | 16 µg/mL (≈ 29.9 µM) | 32 µg/mL (≈ 59.9 µM)
C[C@@H](N1CCc2sc(-c3ccc(Cl)cc3)cc2C1)[C@](O)(Cn1cncn1)c1ccc(F)cc1F | 4 µg/mL (≈ 7.98 µM) | 8 µg/mL (≈ 16 µM) | 16 µg/mL (≈ 31.9 µM) | 8 µg/mL (≈ 16 µM) | 16 µg/mL (≈ 31.9 µM) | 32 µg/mL (≈ 63.9 µM)
Cc1ccc(-c2cc3c(s2)CCN([C@H](C)[C@](O)(Cn2cncn2)c2ccc(F)cc2F)C3)cc1 | 1 µg/mL (≈ 2.08 µM) | 2 µg/mL (≈ 4.16 µM) | 4 µg/mL (≈ 8.32 µM) | 4 µg/mL (≈ 8.32 µM) | 4 µg/mL (≈ 8.32 µM) | 8 µg/mL (≈ 16.6 µM)
C[C@@H](N1CCc2sc(-c3ccc(C#N)cc3)cc2C1)[C@](O)(Cn1cncn1)c1ccc(F)cc1F | 2 µg/mL (≈ 4.07 µM) | 8 µg/mL (≈ 16.3 µM) | 8 µg/mL (≈ 16.3 µM) | 4 µg/mL (≈ 8.14 µM) | 8 µg/mL (≈ 16.3 µM) | 64 µg/mL (≈ 130 µM)
Cc1cccc(-c2cc3c(s2)CCN([C@H](C)[C@](O)(Cn2cncn2)c2ccc(F)cc2F)C3)c1 | 1 µg/mL (≈ 2.08 µM) | 2 µg/mL (≈ 4.16 µM) | 2 µg/mL (≈ 4.16 µM) | 4 µg/mL (≈ 8.32 µM) | 4 µg/mL (≈ 8.32 µM) | 16 µg/mL (≈ 33.3 µM)
C[C@@H](N1CCc2sc(-c3cccc(F)c3)cc2C1)[C@](O)(Cn1cncn1)c1ccc(F)cc1F | 1 µg/mL (≈ 2.06 µM) | 2 µg/mL (≈ 4.13 µM) | 4 µg/mL (≈ 8.26 µM) | 1 µg/mL (≈ 2.06 µM) | 1 µg/mL (≈ 2.06 µM) | 8 µg/mL (≈ 16.5 µM)
C[C@@H](N1CCc2sc(-c3cccc(C#N)c3)cc2C1)[C@](O)(Cn1cncn1)c1ccc(F)cc1F | 2 µg/mL (≈ 4.07 µM) | 4 µg/mL (≈ 8.14 µM) | 4 µg/mL (≈ 8.14 µM) | 2 µg/mL (≈ 4.07 µM) | 8 µg/mL (≈ 16.3 µM) | 64 µg/mL (≈ 130 µM)
C[C@@H](N1CCc2sc(-c3cccc(Cl)c3)cc2C1)[C@](O)(Cn1cncn1)c1ccc(F)cc1F | 2 µg/mL (≈ 3.99 µM) | 2 µg/mL (≈ 3.99 µM) | 4 µg/mL (≈ 7.98 µM) | 4 µg/mL (≈ 7.98 µM) | 8 µg/mL (≈ 16 µM) | > 64 µg/mL
C[C@@H](N1CCc2sc(-c3cccc(C(F)(F)F)c3)cc2C1)[C@](O)(Cn1cncn1)c1ccc(F)cc1F | 1 µg/mL (≈ 1.87 µM) | 0.5 µg/mL (≈ 0.935 µM) | 2 µg/mL (≈ 3.74 µM) | 0.5 µg/mL (≈ 0.935 µM) | 1 µg/mL (≈ 1.87 µM) | 32 µg/mL (≈ 59.9 µM)
C[C@@H](N1CCc2sc(-c3cncnc3)cc2C1)[C@](O)(Cn1cncn1)c1ccc(F)cc1F | 2 µg/mL (≈ 4.27 µM) | 4 µg/mL (≈ 8.54 µM) | 4 µg/mL (≈ 8.54 µM) | 4 µg/mL (≈ 8.54 µM) | 8 µg/mL (≈ 17.1 µM) | > 32 µg/mL
